One block for each compound: values may come before it. Residues, ends and D or L forms follow the SMILES beside them. *: point of attachment. AMC = Cc1cc(=O)oc2cc(N*)ccc12; Cbz = O=C(OCc1ccccc1)*
Assays:
DUBs in OPM2 lysates = test: DUB-mediated hydrolysis of peptide reporters in OPM2 lysates; type: biochemical
Method in brief: (§1)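 Lysates (4 mg/mL protein, by NanoDrop) came from M-PER extraction of PBS-washed HeLa or OPM2 cells, clarified at 14,000 × g. Lysates were pre-treated 1 h with 20 or 50 μM PR-619 or DMSO, in 50 mM HEPES pH 7.4, 150 mM NaCl, 2 mM DTT, 0.02% Tween-20. Released AFC or AMC was read every 30 min for 6 h at 30°C. Rates were calibrated, and Km and vmax came from Michaelis-Menten fits.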

DUBs in HeLa lysates = test: DUB-mediated hydrolysis of peptide reporters in HeLa lysates; type: biochemical; conditions: for V/K value (Vmax/Km): HeLa lysates 4 mg/mL, DMSO curves, Michaelis-Menten parameters
Method in brief: as §1

[1] = system: DUBs in intact OPM2 cells; test: Direct visualization of DUB activity in intact OPM2 cells; type: cell-based; conditions: 50 μM peptide, 120 minutes, 37°C, DAPI filter
[2] = system: DUBs in intact HeLa cells; test: Enzyme-substrate kinetics in intact HeLa cells; type: cell-based
intact cells = conditions: cited from earlier work
[3] = cited from earlier work

Compound: N#CSc1cc(SC#N)c(N)nc1N [PR-619]
- Inhibition of DUB activity (residual activity) (DUBs in OPM2 lysates; lysates treated with 50 μM PR-619, pre-treatment 1 h, OPM2 lysates): incomplete inhibition
- Inhibition of DUB activity (residual activity) (DUBs in HeLa lysates; lysates treated with 50 μM PR-619, pre-treatment 1 h, HeLa lysates): incomplete inhibition

- V/K value (Vmax/Km) (DUBs in HeLa lysates): 0.00021 min⁻¹
Compound: Cc1cc(=O)oc2cc(NC(=O)CNC(=O)CNC(=O)[C@H](CCCNC(=N)N)NC(=O)[C@H](CC(C)C)NC(=O)OCc3ccccc3)ccc12 [Peptide 3, Z-Leu-Arg-Gly-Gly-AMC] (Cbz-LRGG-{AMC})
- Intracellular fluorescence signal from DUB-mediated hydrolysis [1]: did not produce a detectable signal
- Reaction rates in intact cells ([2]; intact HeLa cells incubated with varying peptide concentrations for 6 h): not significantly different from zero

Compound: Ac-RWVRVpGO(FAM)WIRQ-LRGG-AFC [Peptide 1]
- Intracellular fluorescence signal from DUB-mediated hydrolysis [1]: showed an increase in intracellular fluorescence
- Uninhibited reaction rates in OPM2 lysates, comparison (DUBs in OPM2 lysates; OPM2 lysates 4 mg/mL, no inhibitor, p<10^−4): significantly higher than Peptide 3
- Si,max, intracellular saturation concentration (model) ([2]; calculated from a, b, c, d, nintact with Eq. 7, HeLa cells): 1.28 µM
- S0,50, external solution concentration at half-saturation level (model) ([2]; calculated from a, b, c, d, nintact with Eq. 8, HeLa cells): 55.1 µM
- nintact (Hill coefficient) ([2]; intact HeLa cells, Hill model fit): 6.8
- (V/K) intact ([2]; intact HeLa cells, from Hill parameters, unit not given): 1.38*10^−5
- V/K value (Vmax/Km) (DUBs in HeLa lysates): 0.00212 min⁻¹

Compound: Ac-RWVRVpGO(FAM)WIRQ-LVLRLRGG-AFC [Peptide 2]
- Effect of DUB inhibition (PR-619) on rate data of the reporter (DUBs in HeLa lysates; HeLa lysates pre-treated 1 h with 0, 20, 50 μM PR-619): did not result in a significant effect

Compound: RWVRVpGRWIRQ [RWRWR]
- Incubation time sufficient to deliver the CPP into intact cells (intact cells): 10 min
- Time to penetrate intact cells (intact cells): ≤ 10 min
- half-life in HeLa lysates [3]: 7 h
